Tests used:
Hepatitis C virus [1] = assay: Antiviral activity against Hepatitis C virus subtype 1b expressing NS3 F43I mutant infected in HuH7 cells after 48 hrs by luciferase reporter assay; type: functional, organism-based, Hepacivirus hominis; conditions: genotype 1b, Huh-7, 48 h
Method in brief: (§1)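 Genotype 1b con1 subgenomic bicistronic replicon (clone ET) with luciferase reporter and adaptive mutations E1202G, T1280I, K1846T, carrying site-directed NS3 single or double mutations. 10 μg wild-type or mutant replicon RNA electroporated into Huh7-lunet cells, seeded 4,000 cells/well over a nine-point inhibitor dilution series, 48 h at 37°C, 5% CO2, then luminescence read. EC50 taken as median of individual experiments; fold change relative to parental replicon EC50.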

Hepatitis C virus [2] = assay: Antiviral activity against Hepatitis C virus subtype 1b expressing NS3 F43V mutant infected in HuH7 cells after 48 hrs by luciferase reporter assay; type: functional, organism-based, Hepacivirus hominis; conditions: genotype 1b, Huh-7, 48 h; method in brief: as §1
Hepatitis C virus [3] = assay: Antiviral activity against Hepatitis C virus subtype 1b expressing NS3 Q80H mutant infected in HuH7 cells after 48 hrs by luciferase reporter assay; type: functional, organism-based, Hepacivirus hominis; conditions: genotype 1b, Huh-7, 48 h; method in brief: as §1
Hepatitis C virus [4] = assay: Antiviral activity against Hepatitis C virus subtype 1b expressing NS3 Q80G mutant infected in HuH7 cells after 48 hrs by luciferase reporter assay; type: functional, organism-based, Hepacivirus hominis; conditions: genotype 1b, Huh-7, 48 h; method in brief: as §1
Hepatitis C virus [5] = assay: Antiviral activity against Hepatitis C virus subtype 1b expressing NS3 S138T mutant infected in HuH7 cells after 48 hrs by luciferase reporter assay; type: functional, organism-based, Hepacivirus hominis; conditions: genotype 1b, Huh-7, 48 h; method in brief: as §1
Hepatitis C virus [6] = assay: Antiviral activity against Hepatitis C virus subtype 1b expressing NS3 R155I mutant infected in HuH7 cells after 48 hrs by luciferase reporter assay; type: functional, organism-based, Hepacivirus hominis; conditions: genotype 1b, Huh-7, 48 h; method in brief: as §1
Hepatitis C virus [7] = assay: Antiviral activity against Hepatitis C virus subtype 1b expressing NS3 R155K mutant infected in HuH7 cells after 48 hrs by luciferase reporter assay; type: functional, organism-based, Hepacivirus hominis; conditions: genotype 1b, Huh-7, 48 h; method in brief: as §1
Hepatitis C virus [8] = assay: Antiviral activity against Hepatitis C virus subtype 1b expressing NS3 A156T mutant infected in HuH7 cells after 48 hrs by luciferase reporter assay; type: functional, organism-based, Hepacivirus hominis; conditions: genotype 1b, Huh-7, 48 h; method in brief: as §1
Hepatitis C virus [9] = assay: Antiviral activity against Hepatitis C virus subtype 1b expressing NS3 A156V mutant infected in HuH7 cells after 48 hrs by luciferase reporter assay; type: functional, organism-based, Hepacivirus hominis; conditions: genotype 1b, Huh-7, 48 h; method in brief: as §1
Hepatitis C virus [10] = assay: Antiviral activity against Hepatitis C virus subtype 1b expressing NS3 D168T mutant infected in HuH7 cells after 48 hrs by luciferase reporter assay; type: functional, organism-based, Hepacivirus hominis; conditions: genotype 1b, Huh-7, 48 h; method in brief: as §1
Hepatitis C virus [11] = assay: Antiviral activity against Hepatitis C virus subtype 1b expressing NS3 D168H mutant infected in HuH7 cells after 48 hrs by luciferase reporter assay; type: functional, organism-based, Hepacivirus hominis; conditions: genotype 1b, Huh-7, 48 h; method in brief: as §1
Hepatitis C virus [12] = assay: Antiviral activity against Hepatitis C virus subtype 1b expressing NS3 D168V mutant infected in HuH7 cells after 48 hrs by luciferase reporter assay; type: functional, organism-based, Hepacivirus hominis; conditions: genotype 1b, Huh-7, 48 h; method in brief: as §1
Hepatitis C virus [13] = assay: Antiviral activity against Hepatitis C virus subtype 1b expressing NS3 V170T mutant infected in HuH7 cells after 48 hrs by luciferase reporter assay; type: functional, organism-based, Hepacivirus hominis; conditions: genotype 1b, Huh-7, 48 h; method in brief: as §1
Hepatitis C virus [14] = assay: Antiviral activity against Hepatitis C virus subtype 1b expressing NS3 F43S and Q80R mutant infected in HuH7 cells after 48 hrs by luciferase reporter assay; type: functional, organism-based, Hepacivirus hominis; conditions: genotype 1b, Huh-7, 48 h; method in brief: as §1
Hepatitis C virus [15] = assay: Antiviral activity against Hepatitis C virus subtype 1b expressing NS3 Q80H and D168E mutant infected in HuH7 cells after 48 hrs by luciferase reporter assay; type: functional, organism-based, Hepacivirus hominis; conditions: genotype 1b, Huh-7, 48 h; method in brief: as §1
Hepatitis C virus [16] = assay: Ratio of EC50 for Hepatitis C virus subtype 1b expressing NS3 V36 M mutant to EC50 for Hepatitis C virus subtype 1b expressing WT NS3 infected in HuH7 cells after 48 hrs by luciferase reporter assay; type: functional, Hepacivirus hominis, genotype 1b, Huh-7
Method in brief: (§2)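 Transient replicon assay: site-directed single or multiple NS3 mutations engineered into genotype 1b (con1, clone ET) subgenomic bicistronic replicon with luciferase reporter and adaptive mutations E1202G, T1280I, K1846T. Huh7-lunet cells electroporated with 10 μg wild-type or mutant replicon RNA, seeded 4,000 cells/well with nine-point inhibitor dilution; 48 h, 37°C, 5% CO2; luminescence read-out. EC50 as median of individual experiments; fold change versus parental replicon EC50.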

Hepatitis C virus [17] = assay: Ratio of EC50 for Hepatitis C virus subtype 1b expressing NS3 F43V mutant to EC50 for Hepatitis C virus subtype 1b expressing WT NS3 infected in HuH7 cells after 48 hrs by luciferase reporter assay; type: functional, Hepacivirus hominis, genotype 1b, Huh-7; method in brief: as §2
Hepatitis C virus [18] = assay: Ratio of EC50 for Hepatitis C virus subtype 1b expressing NS3 T54A mutant to EC50 for Hepatitis C virus subtype 1b expressing WT NS3 infected in HuH7 cells after 48 hrs by luciferase reporter assay; type: functional, Hepacivirus hominis, genotype 1b, Huh-7; method in brief: as §2
Hepatitis C virus [19] = assay: Ratio of EC50 for Hepatitis C virus subtype 1b expressing NS3 Q80K mutant to EC50 for Hepatitis C virus subtype 1b expressing WT NS3 infected in HuH7 cells after 48 hrs by luciferase reporter assay; type: functional, Hepacivirus hominis, genotype 1b, Huh-7; method in brief: as §2
Hepatitis C virus [20] = assay: Ratio of EC50 for Hepatitis C virus subtype 1b expressing NS3 Q80G mutant to EC50 for Hepatitis C virus subtype 1b expressing WT NS3 infected in HuH7 cells after 48 hrs by luciferase reporter assay; type: functional, Hepacivirus hominis, genotype 1b, Huh-7; method in brief: as §2
Hepatitis C virus [21] = assay: Ratio of EC50 for Hepatitis C virus subtype 1b expressing NS3 R109K mutant to EC50 for Hepatitis C virus subtype 1b expressing WT NS3 infected in HuH7 cells after 48 hrs by luciferase reporter assay; type: functional, Hepacivirus hominis, genotype 1b, Huh-7; method in brief: as §2
Hepatitis C virus [22] = assay: Ratio of EC50 for Hepatitis C virus subtype 1b expressing NS3 R155T mutant to EC50 for Hepatitis C virus subtype 1b expressing WT NS3 infected in HuH7 cells after 48 hrs by luciferase reporter assay; type: functional, Hepacivirus hominis, genotype 1b, Huh-7; method in brief: as §2
Hepatitis C virus [23] = assay: Ratio of EC50 for Hepatitis C virus subtype 1b expressing NS3 A156S mutant to EC50 for Hepatitis C virus subtype 1b expressing WT NS3 infected in HuH7 cells after 48 hrs by luciferase reporter assay; type: functional, Hepacivirus hominis, genotype 1b, Huh-7; method in brief: as §1
Hepatitis C virus [24] = assay: Ratio of EC50 for Hepatitis C virus subtype 1b expressing NS3 A156T mutant to EC50 for Hepatitis C virus subtype 1b expressing WT NS3 infected in HuH7 cells after 48 hrs by luciferase reporter assay; type: functional, Hepacivirus hominis, genotype 1b, Huh-7; method in brief: as §1
Hepatitis C virus [25] = assay: Ratio of EC50 for Hepatitis C virus subtype 1b expressing NS3 D168N mutant to EC50 for Hepatitis C virus subtype 1b expressing WT NS3 infected in HuH7 cells after 48 hrs by luciferase reporter assay; type: functional, Hepacivirus hominis, genotype 1b, Huh-7; method in brief: as §2
Hepatitis C virus [26] = assay: Ratio of EC50 for Hepatitis C virus subtype 1b expressing NS3 D168Y mutant to EC50 for Hepatitis C virus subtype 1b expressing WT NS3 infected in HuH7 cells after 48 hrs by luciferase reporter assay; type: functional, Hepacivirus hominis, genotype 1b, Huh-7; method in brief: as §2
Hepatitis C virus [27] = assay: Ratio of EC50 for Hepatitis C virus subtype 1b expressing NS3 D168H mutant to EC50 for Hepatitis C virus subtype 1b expressing WT NS3 infected in HuH7 cells after 48 hrs by luciferase reporter assay; type: functional, Hepacivirus hominis, genotype 1b, Huh-7; method in brief: as §2
Hepatitis C virus [28] = assay: Ratio of EC50 for Hepatitis C virus subtype 1b expressing NS3 D168V mutant to EC50 for Hepatitis C virus subtype 1b expressing WT NS3 infected in HuH7 cells after 48 hrs by luciferase reporter assay; type: functional, Hepacivirus hominis, genotype 1b, Huh-7; method in brief: as §2
Hepatitis C virus [29] = assay: Ratio of EC50 for Hepatitis C virus subtype 1b expressing NS3 F43S and Q80R mutant to EC50 for Hepatitis C virus subtype 1b expressing WT NS3 infected in HuH7 cells after 48 hrs by luciferase reporter assay; type: functional, Hepacivirus hominis, genotype 1b, Huh-7; method in brief: as §2
Hepatitis C virus [30] = assay: Ratio of EC50 for Hepatitis C virus subtype 1b expressing NS3 Q80K and R155K mutant to EC50 for Hepatitis C virus subtype 1b expressing WT NS3 infected in HuH7 cells after 48 hrs by luciferase reporter assay; type: functional, Hepacivirus hominis, genotype 1b, Huh-7; method in brief: as §2
Hepatitis C virus [31] = assay: Ratio of EC50 for Hepatitis C virus subtype 1b expressing NS3 Q80R and R155K mutant to EC50 for Hepatitis C virus subtype 1b expressing WT NS3 infected in HuH7 cells after 48 hrs by luciferase reporter assay; type: functional, Hepacivirus hominis, genotype 1b, Huh-7; method in brief: as §2

SMILES | EC50 (Hepatitis C virus [1]) [nM] | EC50 (Hepatitis C virus [2]) [nM] | EC50 (Hepatitis C virus [3]) [nM] | EC50 (Hepatitis C virus [4]) [nM] | EC50 (Hepatitis C virus [5]) [nM] | EC50 (Hepatitis C virus [6]) [nM] | EC50 (Hepatitis C virus [7]) [nM] | EC50 (Hepatitis C virus [8]) [nM] | EC50 (Hepatitis C virus [9]) [nM] | EC50 (Hepatitis C virus [10]) [nM] | EC50 (Hepatitis C virus [11]) [nM] | EC50 (Hepatitis C virus [12]) [nM] | EC50 (Hepatitis C virus [13]) [nM] | EC50 (Hepatitis C virus [14]) [nM] | EC50 (Hepatitis C virus [15]) [nM] | Ratio EC50 (Hepatitis C virus [16]) | Ratio EC50 (Hepatitis C virus [17]) | Ratio EC50 (Hepatitis C virus [18]) | Ratio EC50 (Hepatitis C virus [19]) | Ratio EC50 (Hepatitis C virus [20]) | also measured
CC(C)(C)NC(=O)N[C@H](C(=O)N1C[C@H]2[C@@H]([C@H]1C(=O)NC(CC1CCC1)C(=O)C(N)=O)C2(C)C)C(C)(C)C (some centres not stated) [BOCEPREVIR] | 242 | 527 | 78 | 127 | 16 | 5340 | 743 | 7230 | 9670 | 299 | 73 | 83 | 210 | 1550 | 20 | 1.8 | 2.4 | 2.1 | 0.8 | 1.2 | Ratio EC50 (Hepatitis C virus [21]): 1; Ratio EC50 (Hepatitis C virus [22]): 51; Ratio EC50 (Hepatitis C virus [23]): 3.5; Ratio EC50 (Hepatitis C virus [24]): 65; Ratio EC50 (Hepatitis C virus [25]): 1.9; Ratio EC50 (Hepatitis C virus [26]): 2.4; Ratio EC50 (Hepatitis C virus [27]): 0.7; Ratio EC50 (Hepatitis C virus [28]): 0.5; Ratio EC50 (Hepatitis C virus [29]): 7.4; Ratio EC50 (Hepatitis C virus [30]): 5.1; Ratio EC50 (Hepatitis C virus [31]): 2.7
COc1ccc2c(O[C@@H]3C[C@H]4C(=O)N[C@]5(C(=O)O)C[C@H]5/C=C\CCCCC[C@H](NC(=O)OC5CCCC5)C(=O)N4C3)cc(-c3csc(NC(C)C)n3)nc2c1 [CILUPREVIR] | 0.4 | 0.4 | 1.2 | 3 | 0.5 | 29 | 489 | 1070 | 1520 | 520 | 215 | 1810 | 4.8 | 0.4 | 52 | 1.2 | 0.5 | 0.6 | 0.9 | 4.9 | Ratio EC50 (Hepatitis C virus [21]): 0.7; Ratio EC50 (Hepatitis C virus [22]): 562; Ratio EC50 (Hepatitis C virus [23]): 2.8; Ratio EC50 (Hepatitis C virus [24]): 1344; Ratio EC50 (Hepatitis C virus [25]): 12; Ratio EC50 (Hepatitis C virus [26]): 2488; Ratio EC50 (Hepatitis C virus [27]): 263; Ratio EC50 (Hepatitis C virus [28]): 3213; Ratio EC50 (Hepatitis C virus [29]): 0.6; Ratio EC50 (Hepatitis C virus [30]): 736; Ratio EC50 (Hepatitis C virus [31]): 772

— ChEMBL document CHEMBL1671684, “In vitro resistance profile of the hepatitis C virus NS3/4A protease inhibitor TMC435” (Antimicrob Agents Chemother, 2010)
